Screening results (PubChem)
Hits are enriched below; roughly 1.4% of the tested compounds scored in any of these assays.
GSTO1 inh: GSTO1 inhibition, counter-screen for RBBP9 inhibitors | P78417 | recombinant GSTO1, activity-based probe fluorescence polarization | inhibition, % at 5.96 µM | 300,000 tested, 1.1% active | AID 1974;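 active = inhibition above the campaign mean inhibition plus 3 SD, cut at about 35% in these data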
CTSL1 counter: counter-screen for PFM18AAP inhibitors: inhibitors of F. hepatica cathepsin L1. inhibition, % at 5.96 µM. 300,000 tested, 0.49% active. recombinant F. hepatica cathepsin L1, Z-Leu-Arg-MCA fluorescence;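 active = inhibition above the mean of all tested compounds plus 3 SD, set per screening campaign, cut at about 17% in these data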
PAD4 FP inh: inhibitors of human PAD4; recombinant PAD4, RCA probe fluorescence polarization; inhibition, % at 6.36 µM; AID 485272; Q9UM07; 330,000 tested, 0.41% active;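 active = percent inhibition above a cutoff equal to the mean of all tested compounds plus 3 SD, cut at about 15% in these data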
Target sequence (Q9UM07 whole entry, looked up): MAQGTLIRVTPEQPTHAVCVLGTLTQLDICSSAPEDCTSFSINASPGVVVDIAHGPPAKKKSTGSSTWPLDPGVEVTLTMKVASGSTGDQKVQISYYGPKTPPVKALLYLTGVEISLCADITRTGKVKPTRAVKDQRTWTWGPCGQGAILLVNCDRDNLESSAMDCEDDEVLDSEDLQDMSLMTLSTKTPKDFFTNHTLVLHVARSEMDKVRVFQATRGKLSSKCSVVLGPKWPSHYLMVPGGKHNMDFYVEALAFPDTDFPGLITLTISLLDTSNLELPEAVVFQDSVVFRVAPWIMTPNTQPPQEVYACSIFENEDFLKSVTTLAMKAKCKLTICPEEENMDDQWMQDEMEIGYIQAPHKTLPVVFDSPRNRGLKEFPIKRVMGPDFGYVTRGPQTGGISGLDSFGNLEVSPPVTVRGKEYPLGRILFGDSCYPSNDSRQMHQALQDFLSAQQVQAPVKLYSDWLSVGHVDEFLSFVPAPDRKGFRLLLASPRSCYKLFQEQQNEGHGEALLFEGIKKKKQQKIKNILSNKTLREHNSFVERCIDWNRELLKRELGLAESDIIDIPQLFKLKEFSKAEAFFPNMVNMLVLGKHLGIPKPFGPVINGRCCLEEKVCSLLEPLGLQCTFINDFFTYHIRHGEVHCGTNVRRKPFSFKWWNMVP
TDP2 inh: blocks human TDP2 phosphodiesterase activity | O95551 | recombinant TDP2, T5PNP hydrolysis, p-nitrophenol absorbance 415 nm | inhibition, % at 12.8 µM | 370,000 tested, 0.34% active | AID 720702;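 active = inhibition above the mean of all tested compounds plus 3 SD, set per campaign, cut at about 25% in these data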
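Read-out basis: percent inhibition. System: recombinant human TDP2. Buffer or medium: Mg2+-containing Tris-HCl buffer, pH 7.5. Repeats: single replicate. Timing: reaction 2 h, 37 °C. Benchmarks: high control without enzyme, low control DMSO plus TDP2. Probe or stimulus: 5 mM T5PNP. Doses: 12.8 µM only. Measured by: epi absorbance of p-nitrophenol freed from T5PNP by hydrolysis.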
Of the large screens only hits and unclear results are named; the others gave an inactive call; ! = not confirmed by another sample.

O=C(/C=C/c1ccc(O)c(O)c1)OCCc1ccccc1	none
CC(=O)N1CCN(C(=O)c2cccc(S(=O)(=O)N3CCN(c4ccccc4)CC3)c2)CC1	none (no result: GSTO1 inh, CTSL1 counter)
O=C1CCCC2=C1C(c1ccc(O)c(O)c1)Nc1ccc3ncccc3c12 (stereo unspecified)	GSTO1 inh 78
COc1cccc2nc3cc(C)c(C)cc3nc12	GSTO1 inh 48
Cc1c(NS(=O)(=O)c2cc3c(cc2Br)CCN3C(=O)C2CC2)c(=O)n(-c2ccccc2)n1C	none (no result: GSTO1 inh, CTSL1 counter, PAD4 FP inh)
Cc1ccc(Cn2cc(COC(=O)N3CCCC3)nn2)cc1	none (no result: GSTO1 inh, CTSL1 counter, PAD4 FP inh)
COCCOC(=O)c1c(N)n(CCCN2CCOCC2)c2nc3ccccc3nc12	none
c1cc(N2CCCCC2)nc(N2CCCCC2)n1	none (no result: GSTO1 inh, CTSL1 counter, PAD4 FP inh)
COC(=O)CN(Cc1cn(Cc2ccccc2)nn1)S(=O)(=O)c1ccccc1Br	none (no result: GSTO1 inh, CTSL1 counter, PAD4 FP inh)
CCCC1CCC2(CC1)CCC2OC(=O)Nc1ccc(C)cc1 (stereo unspecified)	none (no result: GSTO1 inh, CTSL1 counter, PAD4 FP inh)
O=C(Nc1ccc(Br)cc1)C1C2C=CC3(O2)C1C(=O)N(CCN1CCCCC1)C3C(=O)NC1CCCCC1 (stereo unspecified)	none
O=C1C(Cl)=C(N2CCOCC2)C(=O)N1c1ccccc1F	CTSL1 counter 30
CCOc1ccc(N2C(=O)C(Cl)=C(Nc3ccccc3O)C2=O)cc1	CTSL1 counter 17
O=C(NNC(=O)c1cc(Cl)ccc1O)c1cccc(S(=O)(=O)N2CCOCC2)c1	GSTO1 inh 37
CCC(c1nnnn1C(C)(C)C)N(Cc1cccs1)Cc1cc2cc(C)c(C)cc2n2nnnc12 (stereo unspecified)	CTSL1 counter 19 (no result: TDP2 inh)
O=C(O)C(S)C(S)C(=O)O (stereo unspecified)	GSTO1 inh 64 (no result: TDP2 inh)
O=C(C1CCN(S(=O)(=O)c2ccc3[nH]c(=O)oc3c2)CC1)N1CCCC1	none (no result: GSTO1 inh, CTSL1 counter, PAD4 FP inh)
COc1ccc(N(C(=O)c2cnccn2)C(C(=O)NC2CCCCC2)c2ccc(Cl)cc2)cc1 (stereo unspecified)	none
CCc1nnc(NC(=O)CSc2nnc(-c3ccco3)n2C)s1	none
CCOC(=O)Cn1cc(CN2CCS(=O)(=O)N(Cc3ccc(F)cc3)C(C(=O)OC)C2)nn1 (stereo unspecified)	none (no result: GSTO1 inh, CTSL1 counter, PAD4 FP inh)
CCOc1cc(N2CCOCC2)c(OCC)cc1NC(=O)CN1CCCC(C)C1 (stereo unspecified)	CTSL1 counter 45.4
COc1cc(/C=C(/C#N)c2nc3ccccc3[nH]2)ccc1OCc1ccc(C(=O)O)o1	CTSL1 counter 20
CC(C)C[C@H](NC(=O)N1CC(=O)Nc2ccccc21)C(=O)N[C@H](Cc1c[nH]c2ccccc12)C(=O)O	CTSL1 counter 38
COc1ccc(-c2cc3nc4ccccc4n3c(N)c2C#N)cc1	GSTO1 inh 38.5
O=C(CCl)N(C/C=C/c1ccccc1)c1ccc2c(c1)OCCO2	GSTO1 inh 93
C=CC[C@@H]1NN2C(=O)[C@@H](CCc3ccccc3)[C@@H]3c4ccccc4C=NN3[C@@H]2c2ccccc21	none (no result: GSTO1 inh, CTSL1 counter, PAD4 FP inh)
Clc1ccccc1CN1CCc2sccc2C1	CTSL1 counter 22!
O=C1C(=O)N(CCS(=O)(=O)c2ccccc2)c2ccc(F)cc21	GSTO1 inh 36
Cc1nn(Cc2c(F)c(F)c(F)c(F)c2F)c(C)c1NC(=O)c1ccc(COc2ccc(Cl)cc2Cl)o1	CTSL1 counter 17
O=C1CN(C(=O)NCC(=O)N[C@@H](Cc2ccccc2)C(=O)O)c2ccccc2N1	none
O=C(/C=C/c1ccc(O)c(O)c1)OC(Cc1ccc(O)c(O)c1)C(=O)O (stereo unspecified)	GSTO1 inh 55
O=C(CSc1nc2ccccc2o1)Nc1nncs1	none
CCN(CC)C(=O)O[C@H]1CC[C@@]23CCCN2C(=O)CCC[C@H]3C1	none (no result: GSTO1 inh, CTSL1 counter, PAD4 FP inh)
O=C(/C=C/Nc1ccc([N+](=O)[O-])cc1)c1ccc(Br)cc1	CTSL1 counter 17.5
O=C(NC1CCCCC1)C(c1cccnc1)N(C(=O)CCl)c1cccc(Cl)c1 (stereo unspecified)	GSTO1 inh 96.2
COc1cc(/C=N/NC(N)=S)ccc1OCC(=O)N1CCOCC1	CTSL1 counter 18
COc1ccc(NC(=O)N2CCC(N(C)CCC(C)C)CC2)cc1OC	none (no result: GSTO1 inh, CTSL1 counter, PAD4 FP inh)
O=C1Nc2ccccc2C12OCC1(CO2)COC2(OC1)C(=O)Nc1ccccc12 (stereo unspecified)	CTSL1 counter 28
COC(=O)c1ccccc1NC(=O)c1ccccc1OC	none
C=CCn1c(SCC(=O)OC(C)C)nnc1-c1ccc(C)cc1	none (no result: GSTO1 inh, CTSL1 counter, PAD4 FP inh)
Cc1cccc(Nc2nc(N)nc(CCl)n2)c1C	GSTO1 inh 65
Cc1ccccc1Cn1cc(CN2[C@@H](Cc3ccccc3)COc3cc(Br)ccc3S2(=O)=O)nn1	none (no result: GSTO1 inh, CTSL1 counter, PAD4 FP inh)
O=C(NN1C(=O)/C(=C/c2ccc(O)c(O)c2)SC1=S)c1ccccc1	CTSL1 counter 34
Cc1ccc(CC(=S)N2CCOCC2)cc1	GSTO1 inh 37
COC(=O)C1=C(C)N(Cc2cccc(C(F)(F)F)c2)C(=NCC2CC2)NC1c1cccc(F)c1 (stereo unspecified)	none (no result: GSTO1 inh, CTSL1 counter, PAD4 FP inh)
CCOc1ccccc1CNC(=O)Cn1c(=O)oc2ccccc21	CTSL1 counter 20
Cc1cc(C)cc(NC(=O)COc2ccc3c(C)c(Cc4ccccc4)c(=O)oc3c2)c1	none (no result: TDP2 inh)
Cc1[nH]c2ccccc2c1CC(=O)Nc1ccc(Nc2ccccc2)cc1	none (no result: GSTO1 inh, CTSL1 counter, PAD4 FP inh)
CN(C)C(CNC(=O)c1ccc([N+](=O)[O-])cc1Cl)c1ccco1 (stereo unspecified)	CTSL1 counter 18.6
O=C(c1ccccc1)c1ccc2nc(-c3ccco3)c(-c3ccco3)nc2c1	GSTO1 inh 60
CCOc1ccc(Nc2nc(N)nc(CSC(=S)N3CCOCC3)n2)cc1	CTSL1 counter 18
COC(=O)c1ccc(-c2ccco2)n1Cc1nc(-c2ccc(OC)c(OC)c2)oc1C	CTSL1 counter 19
NC(=S)N/N=C1\CCOc2ccc(F)cc21	CTSL1 counter 18
CCOc1ccc(C2CC(c3ccc(OC)cc3)n3ncnc3N2)cc1 (stereo unspecified)	CTSL1 counter 18.1
COc1ccc(CN2C(=O)[C@@](O)(c3cccn3C)c3cc(Br)ccc32)cc1	none (no result: GSTO1 inh, CTSL1 counter, PAD4 FP inh)
C/C(CCC1CC(C)OC1=O)=N\NC(N)=S (stereo unspecified)	none
COC(=O)c1cc(O)c(O)c(O)c1	GSTO1 inh 47
O=C(CNC(=O)c1ccccc1F)OC(C(=O)Nc1cc(C(F)(F)F)ccc1Cl)c1ccccc1 (stereo unspecified)	CTSL1 counter 25
Cc1ccc2oc(=O)c3cc(C(=O)NCCCN4CC(C)CC(C)C4)sc3c2c1 (stereo unspecified)	none
CCC[C@H]1[C@@H](OC(=O)NCc2ccc(Cl)cc2)CC[C@@]23CCCN2C(=O)CCC[C@@H]13	none (no result: GSTO1 inh, CTSL1 counter, PAD4 FP inh)
COC(=O)c1cc(OC)nc(OC)c1	none
O=S(=O)(NCCc1ccccc1F)c1cccc(S(=O)(=O)N2CCOCC2)c1	GSTO1 inh 43
COC(=O)[C@]12C[C@H](CC(=O)N3CCN(C(=O)c4ccco4)CC3)C(=O)N(CCc3ccc(OC)c(OC)c3)C1=C[C@H](C(C)C)O[C@@H]2C1CC1	none (no result: GSTO1 inh, CTSL1 counter, PAD4 FP inh)
COC(=O)C1CN(Cc2cn(Cc3ccccc3)nn2)CCS(=O)(=O)N1Cc1ccc(OC)cc1 (stereo unspecified)	none (no result: GSTO1 inh, CTSL1 counter, PAD4 FP inh)
Oc1oc(-c2ccccc2)nc1/C=N/c1nccs1	CTSL1 counter 45.0
